Data as given in ChEMBL document CHEMBL1123904, “Synthesis, structure, and biological activity of certain 2-deoxy-beta-D-ribo-hexopyranosyl nucleosides and nucleotides” (J Med Chem, 1987).

How the values were obtained:
Human alphaherpesvirus 2 = test: In vitro antiviral activity Virus rating (VR) determined by comparing CPE development in drug-treated cells (T) and virus control cells (C) against, Herpes simplex virus-2; assay type: functional
Procedure, shortened: (§1)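 Vero (African green monkey kidney) cells in 10% FBS DMEM, seeded 4 × 10^4 cells/well, confluent over 24 h at 37 °C, 5% CO2. Virus (amount giving full monolayer destruction in 72 h; HSV-2 strain 333, measles Edmonston, para 3 C243) adsorbed 30 min. Compound added after adsorption at seven 0.5-log steps, final 5 × 10^-6 to 5 × 10^-3 M. Duplicate infected wells, single uninfected wells for toxicity.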

Vaccinia virus = test: In vitro antiviral activity Virus rating (VR) determined by comparing CPE development in drug-treated cells (T) and virus control cells (C) against, Vaccinia virus; assay type: functional, Orthopoxvirus vaccinia
Human respirovirus 3 = test: In vitro antiviral activity Virus rating (VR) determined by comparing CPE development in drug-treated cells (T) and virus control cells (C) against, parainfluenza type 3 (para 3); assay type: functional; procedure, shortened: as §1
Measles morbillivirus = test: In vitro antiviral activity Virus rating (VR) determined by comparing CPE development in drug-treated cells (T) and virus control cells (C) against, measles; assay type: functional; procedure, shortened: as §1
[1] = Ability of inhibit mammalian uridine phosphorylase
Adenosine deaminase = molecular target: T1, Adenosine deaminase (Bos taurus, UniProt P56658); test: Ability to inhibit adenosine deaminase
T1 sequence (P56658 whole entry): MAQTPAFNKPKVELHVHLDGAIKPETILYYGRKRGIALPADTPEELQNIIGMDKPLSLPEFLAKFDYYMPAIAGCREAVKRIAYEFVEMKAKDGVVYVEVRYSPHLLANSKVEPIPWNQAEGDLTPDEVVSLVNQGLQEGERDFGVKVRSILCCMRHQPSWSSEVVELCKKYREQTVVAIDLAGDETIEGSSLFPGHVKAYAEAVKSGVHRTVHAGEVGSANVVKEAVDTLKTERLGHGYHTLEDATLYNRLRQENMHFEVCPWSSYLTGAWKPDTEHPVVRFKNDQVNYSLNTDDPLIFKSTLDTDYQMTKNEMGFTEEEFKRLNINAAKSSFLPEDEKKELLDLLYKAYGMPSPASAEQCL
Procedure, shortened: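 Calf intestine adenosine deaminase; substrate and inhibitor kinetic parameters measured spectrophotometrically.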

Compound	VR (Human alphaherpesvirus 2)	VR (Vaccinia virus)	VR (Human respirovirus 3)	VR (Measles morbillivirus)	Ki [1] [µM]	Ki (Adenosine deaminase) [µM]
Nc1ncnc2c1ncn2C1CC(O)C(O)C(COP(=O)(O)O)O1 (stereo not given)	0.44	0	0.16	0.24		
Nc1ccn(C2CC(O)C(O)C(CO)O2)c(=O)n1 (stereo not given)	0	0	0.15	0.5		
Cc1cn(C2CC(O)C(O)C(CO)O2)c(=O)[nH]c1=O (stereo not given)					12	
Nc1ncnc2c1ncn2C1CC(O)C(O)C(CO)O1 (stereo not given)	0	0	0.35	0.9		
O=c1ccn(C2CC(O)C(O)C(COP(=O)(O)O)O2)c(=O)[nH]1 (stereo not given)	0.74	0.28	0.64	0.44		
Nc1ncnc2ncn(C3CC(O)C(O)C(CO)O3)c12 (stereo not given)	0.08	0.22	0	0		
Nc1nc(O)c2ncn(C3CC(O)C(O)C(CO)O3)c2n1 (stereo not given)	1.06	0.19	0	0.3		
O=c1ccn(C2CC(O)C(O)C(CO)O2)c(=O)[nH]1 (stereo not given)	0.06	0.25	0	0		
OCC1OC(n2cnc3c(O)ncnc32)CC(O)C1O (stereo not given)	0.07	0.1	0.06	0		
Nc1nc(N)c2ncn(C3CC(O)C(O)C(CO)O3)c2n1 (stereo not given)	0.62	0.22	0.25	0.54		
Nc1ccn(C2CC(O)C(O)C(COP(=O)(O)O)O2)c(=O)n1 (stereo not given)		0.25	0.28	0.06		
Nc1nc(Cl)nc2c1ncn2C1CC(O)C(O)C(CO)O1 (stereo not given)	0.34	0.04	0	0.05		
OC[C@H]1O[C@@H](n2cnc3c(O)ncnc32)C[C@@H]1O [DEOXYINOSINE]						150
OC[C@H]1O[C@@H](n2cnc3c(O)ncnc32)[C@H](O)[C@@H]1O [INOSINE]						500
Nc1ncnc2c1ncn2[C@@H]1C=C(CO)[C@@H](O)[C@H]1O [NEOPLANOCIN A]	1.39	1.38	1.6	0.75		
